{"source": "paper PMC6925336", "about": "(European journal of pharmaceutical sciences : official …, 2019)", "key": {"[1]": {"assay": "Plasma pharmacokinetic study, 20 mg/kg IV, PK/PD model", "type": "in vivo, CD-1 nude mice bearing G3MB", "conditions": "plasma model re-estimated with 20 mg/kg IV data", "procedure,_shortened": "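Nine female CD-1 nude mice with orthotopic G3MB (~1×10^7 photons/sec) got 20 mg/kg prexasertib mesylate IV in 20% w/v Captisol. Sparse sampling: 2–3 plasma samples per mouse to 24 h, LC-MS/MS.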"}, "cleaved caspase-3": {"tested_on": "cleaved caspase-3", "type": "in vivo, mice bearing G3MB", "conditions": "20 mg/kg IV single dose, at 24 hours post-dose; not statistically significant", "procedure,_shortened": "(§1)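 G3MB-bearing mice (N=21), enrolled at ~1×10^7 photons/sec, were randomized to vehicle or one 20 mg/kg IV bolus. Brains were harvested pre-dose and at 1, 2, 6 and 24 h post-dose and fixed in paraformaldehyde. Immunohistochemistry was done for pCHK1 S345, γ-H2AX and cleaved caspase-3. Scanned slides were quantified as percent positive-staining cells.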"}, "[2]": {"assay": "Plasma protein binding by equilibrium dialysis", "type": "in vitro ADME, mouse", "procedure,_shortened": "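Equilibrium dialysis. CD-1 mouse plasma (sodium heparin) was spiked at final 2–2000 ng/ml (eight levels), in triplicate, against blank Ringer's solution. Rotated at 37°C for 24 h, then both sides sampled. Fraction unbound = buffer-side concentration / plasma-side total concentration.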"}, "pCHK1 S345": {"tested_on": "pCHK1 S345", "assay": "Pharmacodynamic study, immunohistochemistry of G3MB tumor tissue: pCHK1 S345", "type": "in vivo, mice bearing G3MB", "procedure,_shortened": "as §1"}, "γ-H2AX": {"tested_on": "γ-H2AX", "assay": "Pharmacodynamic study, immunohistochemistry of G3MB tumor tissue: γ-H2AX", "type": "in vivo, mice bearing G3MB", "procedure,_shortened": "as §1"}, "[3]": {"assay": "Cerebral microdialysis, brain ECF, non-tumor bearing", "type": "in vivo, CD-1 nude mice (non-tumor bearing)", "conditions": "10 mg/kg SQ", "procedure,_shortened": "(§2)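 Female CD-1 nude mice, non-tumor-bearing (N=7) or with cortical G3MB implants enrolled at ~1×10^7 photons/sec (N=8). Stereotactic cortical guide cannula; 1 mm probe (38 kDa MWCO) perfused with Ringer's at 0.5 µl/min, 1 h equilibration. Single 10 mg/kg SQ dose. Hourly dialysate to 24 h; plasma at 0.25, 6.5 and 24 h. LC-MS/MS. Unbound ECF = dialysate/probe recovery. Population PK model gave per-mouse AUCs and ECF rate constants.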"}, "[4]": {"assay": "Plasma pharmacokinetic study, 10 mg/kg SQ, population model", "type": "in vivo, CD-1 nude mice bearing G3MB", "conditions": "for AUC: Model-derived AUCplasma, total plasma", "procedure,_shortened": "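Nine female CD-1 nude mice carrying orthotopic mouse G3MB cells (enrolled at ~1×10^7 photons/sec) got 10 mg/kg SQ in 20% w/v Captisol. Population design: 2–3 samples per mouse up to 24 h, […]. Plasma assayed by LC-MS/MS. Fit with a two-compartment model with first-order absorption and linear elimination (apparent parameters); FOCE with interaction; log-normal inter-individual variability.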"}, "[5]": {"conditions": "adult patients, recommended phase II dosage of 105 mg/m^2; ref Hong et al., 2016; cited from earlier work"}, "[6]": {"assay": "Cerebral microdialysis, tumor ECF, mice bearing G3MB", "type": "in vivo, CD-1 nude mice bearing G3MB", "procedure,_shortened": "as §2"}, "[7]": {"conditions": "PK/PD model, fixed based upon a sensitivity analysis"}, "[8]": {"conditions": "10 mg/kg SQ, apparent parameter"}, "[9]": {"conditions": "10 mg/kg SQ, ECF model, G3MB mice"}}, "note": "“And” between values parts separate entries of the source, which are not always exact repeats. Equal entries are not always repeated.", "data": [{"smiles": "COc1cccc(OCCCN)c1-c1cc(Nc2cnc(C#N)cn2)n[nH]1", "note": "[prexasertib, 5-(5-[2-(3-Aminopropoxy)-6-methoxyphenyl]-1H-pyrazol-3-yl}amino)pyrazine-2-carbonitrile methanesulfonate hydrate]", "values": [{"measurement": "CL, plasma clearance, estimate (RSE%)", "setting": "[1]", "value": "6.03 (8.0%) l/h/kg"}, {"measurement": "Q, tissue (peripheral) clearance, estimate (RSE%)", "setting": "[1]", "value": "0.807 (10%) l/h/kg"}, {"measurement": "Vc, plasma volume, estimate (RSE%)", "setting": "[1]", "value": "2.67 (13%) l/kg"}, {"measurement": "Vp, tissue (peripheral) volume, estimate (RSE%)", "setting": "[1]", "value": "3.79 (6.0%) l/kg"}, {"measurement": "ka, absorption rate constant, estimate (RSE%)", "setting": "[1]", "value": "1.16 (10%) h^−1"}, {"measurement": "Increase of cleaved caspase-3", "setting": "cleaved caspase-3", "value": 1.4, "unit": "fold"}, {"measurement": "Binding to the dialysis membrane of the Equilibrium Dialyzer plate", "setting": "[2]", "value": "negligibly bound"}, {"measurement": "fraction unbound at 24 h", "setting": "[2]; CD-1, mouse, plasma", "value": 0.11}, {"measurement": "Time of peak induction of pCHK1 S345 after the dose", "setting": "pCHK1 S345; 20 mg/kg IV single dose", "value": 2, "unit": "hours"}, {"measurement": "Time pCHK1 S345 stayed above baseline after the dose", "setting": "pCHK1 S345; 20 mg/kg IV single dose", "value": "at least 6 hours"}, {"measurement": "Peak in pCHK1 S345 nuclear staining", "setting": "pCHK1 S345; 20 mg/kg IV single dose, at 2 hours", "value": 2.2, "unit": "fold"}, {"measurement": "EC50 at 20 mg/kg", "setting": "pCHK1 S345; Mus musculus, iv, read-out: pCHK1 S345 EC50, prexasertib ECF concentration for 50% stimulation of maximum function of kin, estimate (RSE%), PK/PD model, 20 mg/kg IV, tumor ECF, preliminary", "value": 0.0102, "unit": "µg/mL"}, {"measurement": "pCHK1 S345 EC50, prexasertib ECF concentration for 50% stimulation of maximum function of kin, estimate (RSE%)", "setting": "pCHK1 S345; PK/PD model, 20 mg/kg IV, tumor ECF, preliminary, 20 mg/kg", "value": "10.15 (26.5%) ng/ml"}, {"measurement": "pCHK1 S345 Emax, maximum extent of stimulation", "setting": "pCHK1 S345; [7]", "value": "2.0 (-)"}, {"measurement": "Time of peak induction of γ-H2AX after the dose", "setting": "γ-H2AX; 20 mg/kg IV single dose", "value": 2, "unit": "h"}, {"measurement": "Time γ-H2AX was elevated above baseline", "setting": "γ-H2AX; 20 mg/kg IV single dose", "value": "at least 6 hours"}, {"measurement": "pH2Ax Emax, maximum extent of stimulation", "setting": "γ-H2AX; [7]", "value": "5.0 (-)"}, {"measurement": "θNTB on CLef, proportional shift for NTB mice, estimate (RSE%)", "setting": "[3]; ECF model", "value": "2.20 (38%)"}, {"measurement": "θNTB on CLin, proportional shift for NTB mice, estimate (RSE%)", "setting": "[3]; ECF model", "value": "0.93 (45%)"}, {"measurement": "θNTB on kb45, proportional shift for NTB mice, estimate (RSE%)", "setting": "[3]; ECF model", "value": "5.90 (77%)"}, {"measurement": "θNTB on kb54, proportional shift for NTB mice, estimate (RSE%)", "setting": "[3]; ECF model", "value": "17.9 (32%)"}, {"measurement": "Time of maximum brain ECF concentrations post-dose", "setting": "[3]; NTB mice", "value": 1, "unit": "h"}, {"measurement": "AUCplasma of unbound prexasertib (mean ± SD)", "setting": "[3]; NTB mice, at 24 hours post-dose, from total exposure and FU", "value": "271 ± 23", "unit": "ng·h/mL"}, {"measurement": "Unbound AUCECF (mean ± SD)", "setting": "[3]; brain ECF, NTB mice, at 24 hours post-dose", "value": "24.8 ± 11.8 ng·h/mL and 24.8 ng·h/mL"}, {"measurement": "CL, plasma (central) clearance, estimate (RSE%)", "setting": "[4]; [8]", "value": "5.64 (4.3%) l/h/kg"}, {"measurement": "Q, tissue (peripheral) clearance, estimate (RSE%)", "setting": "[4]; [8]", "value": "0.58 (13%) l/h/kg"}, {"measurement": "Vc, plasma (central) volume, estimate (RSE%)", "setting": "[4]; [8]", "value": "1.81 (18%) l/kg"}, {"measurement": "Vp, tissue (peripheral) volume, estimate (RSE%)", "setting": "[4]; [8]", "value": "3.42 (8.0%) l/kg"}, {"measurement": "ka, absorption rate constant, estimate (RSE%)", "setting": "[4]; 10 mg/kg SQ, plasma population model", "value": "1.07 (12%) h^−1"}, {"measurement": "half-life", "setting": "[4]; female, CD-1 nude, mouse, plasma, subcutaneous, 10 mg/kg", "value": 4.5, "unit": "h"}, {"measurement": "AUC", "setting": "[4]; female, CD-1 nude, mouse, plasma, subcutaneous, 10 mg/kg, 0−∞ (mean ± SD), 10 mg/kg SQ", "value": "1820 ± 462", "unit": "ng·h/mL"}, {"measurement": "AUC", "setting": "[4]; female, CD-1 nude, mouse, plasma, subcutaneous, 10 mg/kg, 0−∞, range, 10 mg/kg SQ", "value": "1460 to 2880", "unit": "ng·h/mL"}, {"measurement": "Plasma exposure AUCplasma, 0−∞ (mean ±SD)", "setting": "[5]", "value": "2410 ± 1229", "unit": "ng·h/mL"}, {"measurement": "kb45, peripheral rate constant, estimate (RSE%)", "setting": "[6]; [9]", "value": "0.39 (24%) h^−1"}, {"measurement": "kb54, peripheral rate constant, estimate (RSE%)", "setting": "[6]; [9]", "value": "0.05 (41%) h^−1"}, {"measurement": "Time of maximum tumor ECF concentrations post-dose", "setting": "[6]; 10 mg/kg SQ, mice bearing G3MB", "value": 1, "unit": "h"}, {"measurement": "Unbound AUCECF (mean ± SD)", "setting": "[6]; 10 mg/kg SQ, tumor ECF, tumor-bearing mice, at 24 hours post-dose", "value": "47.3 ± 17", "unit": "ng·h/mL"}, {"measurement": "Kp uu", "setting": "[6]; CD-1 nude, mouse, tumor ECF (microdialysate) / unbound plasma, subcutaneous, 10 mg/kg", "value": "0.17 ± 0.08"}]}]}
